Values joined by “and” are separate entries in the source; they are usually repeats but may differ in a detail not shown here. Equal entries are not always repeated. Where two headings read alike, the source gives them in different places.
Assays:
[1] = assay type: in vivo, human; conditions: for Mean sirolimus oral clearance: allometrically scaled (0.75, 70 kg)
Procedure, shortened: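 Oral dosing began at 0.8 mg/m2 twice daily, then adjusted to trough targets of 10 to 15 ng/ml. Concentrations were drawn at 8–14 days, then every 2 weeks (LLOQ 1.0 ng/ml). First-4-week samples (1–3 per patient) fed a Bayesian one-compartment estimator with pediatric neurofibromatosis priors, estimating clearance only. Clearances were scaled allometrically (exponent 0.75, 70 kg), and an Emax fit against age gave CLmatured and Age50.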

CYP3A = assay type: in vitro ADME, human; conditions: ketoconazole at 1 µM; nine individual pediatric liver microsomes aged 1 month to 4 years; mean ± SD
Procedure, shortened: (§1)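 Substrate depletion of the test compound in nine individual pediatric liver microsomes in 100 mM potassium phosphate (pH 7.4) at 37°C, with and without CYP-selective inhibitor (1 µM; ketoconazole for CYP3A, montelukast for CYP2C8). NADPH regenerating system starts the reaction (t=0). Serial aliquots are extracted with methanol/ZnSO4 plus internal standard and analysed by online SPE-LC-MS/MS. kel comes from the log %-remaining vs time slope. % contribution is calculated from kel with and without inhibitor.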

CYP2C8 = molecular target: T1, CYP2C8 (Homo sapiens, UniProt P10632); assay type: in vitro ADME; conditions: montelukast at 1 µM; nine individual pediatric liver microsomes aged 1 month to 4 years; mean ± SD
T1 sequence (P10632 1-490): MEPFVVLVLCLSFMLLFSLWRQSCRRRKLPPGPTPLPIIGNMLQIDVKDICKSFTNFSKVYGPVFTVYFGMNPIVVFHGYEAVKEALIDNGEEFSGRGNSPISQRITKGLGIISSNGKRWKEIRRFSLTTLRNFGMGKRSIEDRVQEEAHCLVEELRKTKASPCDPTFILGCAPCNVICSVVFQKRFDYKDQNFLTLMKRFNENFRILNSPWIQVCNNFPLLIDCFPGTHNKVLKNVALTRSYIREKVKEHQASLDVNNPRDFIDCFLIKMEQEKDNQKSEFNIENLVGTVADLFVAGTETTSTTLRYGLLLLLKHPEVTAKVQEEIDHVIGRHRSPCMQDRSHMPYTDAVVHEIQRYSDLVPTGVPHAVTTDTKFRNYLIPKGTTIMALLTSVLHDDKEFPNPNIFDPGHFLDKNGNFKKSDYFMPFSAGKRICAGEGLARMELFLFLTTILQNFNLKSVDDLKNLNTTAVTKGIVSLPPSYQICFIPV
Procedure, shortened: as §1

recombinant CYP3A7 = recombinant CYP3A7 (Homo sapiens, UniProt P24462); assay: Substrate depletion assay with recombinant CYP3A7; assay type: in vitro ADME
Procedure, shortened: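 Recombinant CYP3A7 (with reductase and cytochrome b5) was brought to 0.4 mg/ml protein with blank microsomes and incubated with sirolimus in 100 mM potassium phosphate, pH 7.4, at 37°C with shaking. NADPH regenerating system started the reaction (t = 0), with aliquots taken at serial times. Sirolimus remaining was measured by on-line SPE–HPLC–MS/MS against an internal standard. The slope of log % remaining versus time was converted to CLint per pmol CYP.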

[2] = test system: P-glycoprotein (MDR1/ABCB1); conditions: cited from earlier work

Sequence of recombinant CYP3A7 (P24462 whole entry): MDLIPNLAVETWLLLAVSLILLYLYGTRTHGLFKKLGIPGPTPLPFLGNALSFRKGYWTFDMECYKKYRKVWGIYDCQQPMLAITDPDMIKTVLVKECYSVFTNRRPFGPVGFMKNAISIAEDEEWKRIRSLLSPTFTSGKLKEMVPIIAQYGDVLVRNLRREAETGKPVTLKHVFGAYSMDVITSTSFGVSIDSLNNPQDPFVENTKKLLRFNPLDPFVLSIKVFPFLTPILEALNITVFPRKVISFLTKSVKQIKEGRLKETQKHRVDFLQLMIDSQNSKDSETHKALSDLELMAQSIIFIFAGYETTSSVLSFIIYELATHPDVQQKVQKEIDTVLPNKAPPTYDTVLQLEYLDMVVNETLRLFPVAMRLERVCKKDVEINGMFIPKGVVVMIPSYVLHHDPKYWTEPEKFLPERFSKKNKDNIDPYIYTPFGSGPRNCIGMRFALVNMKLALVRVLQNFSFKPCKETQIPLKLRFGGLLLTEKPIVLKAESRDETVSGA

CO[C@H]1C[C@@H]2CC[C@@H](C)[C@@](O)(O2)C(=O)C(=O)N2CCCC[C@H]2C(=O)O[C@H]([C@H](C)C[C@@H]2CC[C@@H](O)[C@H](OC)C2)CC(=O)[C@H](C)/C=C(\C)[C@@H](O)[C@@H](OC)C(=O)[C@H](C)C[C@H](C)/C=C/C=C/C=C/1C [sirolimus]
Mean sirolimus oral clearance ([1]; age group 1 year (≥1, <2), n=5): 17 ± 4 L/h | Mean sirolimus oral clearance ([1]; age group 1–8 months (<1), n=9): 11 ± 3 L/h | Mean sirolimus oral clearance ([1]; age group 2 years (≥2, <3), n=3): 21 ± 3 L/h | Mean sirolimus oral clearance ([1]; age group 3–18 years (≥3), n=27): 18 ± 6 L/h | Observed CLmatured ([1]; clinical clearance estimates, patients 1 months to 3 years, n = 20, Emax model): 19.4 ± 2.2 L/h/70 kg | % of Contribution of CYP3A to sirolimus metabolism (CYP3A): 95.8% and 95.8±4.8% | % of Contribution of CYP2C8 to sirolimus metabolism (CYP2C8): less than 10% and 8.5±4.3% | fold lower CLint of CYP3A7 than reported CYP3A4 activity (recombinant CYP3A7; CYP3A4 value from ref 17): 30 fold | fold lower CLint of CYP3A7 than reported CYP3A5 activity (recombinant CYP3A7; CYP3A5 value from ref 17): 13 fold | CLint for recombinant CYP3A7 (recombinant CYP3A7; substrate depletion, 37°C, pH 7.4): 0.30 µl/min/pmol CYP protein | substrate of P-glycoprotein (MDR1/ABCB1) [2]: substrate
